Active and inactive are the calls of the source.
Legend:
Mus musculus [1] = assay: Antinociceptive activity in ip dosed C57BL/6 mouse after 20 mins post treatment by warm water tail-flick assay; format: functional, organism-based
[2] = buffer, pH 7.4, 2 h
Cannabinoid receptor 1 [3] = molecular target: T1, Cannabinoid receptor 1 (Homo sapiens, UniProt P21554); assay: Positive allosteric modulatory activity at human CB1R expressed in CHO-K1 cells assessed as increase in CP55940-induced beta-arrestin2 recruitment after 90 mins in presence of CP55940 at EC20 concentration by pathhunter beta-arrestin assay relative to control; format: cell-based
T1 sequence (P21554 whole entry): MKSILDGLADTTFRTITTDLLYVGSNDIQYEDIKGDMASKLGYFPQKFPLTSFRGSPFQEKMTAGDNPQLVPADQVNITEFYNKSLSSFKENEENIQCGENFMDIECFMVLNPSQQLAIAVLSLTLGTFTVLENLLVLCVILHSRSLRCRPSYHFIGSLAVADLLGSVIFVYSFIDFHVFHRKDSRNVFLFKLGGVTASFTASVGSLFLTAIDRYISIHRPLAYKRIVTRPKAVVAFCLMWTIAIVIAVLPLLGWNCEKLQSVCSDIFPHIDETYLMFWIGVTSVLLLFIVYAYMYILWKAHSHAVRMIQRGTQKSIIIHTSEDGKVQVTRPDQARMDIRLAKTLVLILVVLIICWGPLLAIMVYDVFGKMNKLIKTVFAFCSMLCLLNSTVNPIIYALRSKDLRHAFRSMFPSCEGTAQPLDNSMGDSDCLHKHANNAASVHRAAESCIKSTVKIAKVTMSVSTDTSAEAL
How it was run: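 Read-out was chemiluminescent β-arrestin2 recruitment, fit with a 4-parameter regression. n = 1–3 independent experiments in duplicate.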

[4] = Toxicity in C57BL/6 mouse assessed as effect on hypothermia at 0.1 to 10 mg/kg, ip after 15 mins by thermometric method; format: organism-based; conditions: in vivo
How it was run: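 Male C57BL/6 mice were given 0.1 – 10 mg/kg compound or vehicle (1:1:18 ethanol:cremaphor:saline). Body temperature was measured at 15 min and expressed relative to vehicle (100%). n = 5–6.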

Mus musculus [5] = assay: Antiallodynic activity against CFA-induced mechanical allodynia CD1 mouse model assessed as increase in ipsilateral paw withdrawal threshold at 30 mg/kg, ip after 30 mins post treatment by Von Frey test; format: functional, organism-based
How it was run: (§1)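 Time course in the CFA model at 30 mg/kg i.p. Ipsilateral and contralateral mechanical paw withdrawal thresholds were followed from 30 min to 4 h post-injection in wild-type and CB1 knockout mice. Compared with vehicle by ANOVA and Bonferroni post hoc tests.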

Mus musculus [6] = assay: Antiallodynic activity against CFA-induced mechanical allodynia CB1 receptor knockout CD1 mouse assessed as effect on ipsilateral paw withdrawal threshold at 30 mg/kg, ip measured for 0.5 to 4 hrs by Von Frey test; format: functional, organism-based; how it was run: as §1
Cannabinoid receptor 1 [7] = molecular target: T1, Cannabinoid receptor 1; assay: Allosteric agonist activity at human CB1R expressed in CHO-K1 cells assessed as inhibition of forskolin-induced cAMP accumulation by measuring cAMP accumulation at minimal level at higher concentrations after 90 mins by hit-hunter cAMP assay relative to forskolin; format: functional, cell-based
How it was run: (§2)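 HitHunter CHO-K1 hCB1R cells (20,000/well) were held overnight in Opti-MEM with 1% FBS. They were then co-treated at 37°C with 10 μM forskolin plus compound alone (0.10 nM – 10 μM) for 90 min. Chemiluminescent cAMP detection followed (two 60-min room-temperature steps). Data as % forskolin, variable-slope 4-parameter fit; Emin is the lower plateau. n ≥ 6, triplicate.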

Cannabinoid receptor 1 [8] = molecular target: T1, Cannabinoid receptor 1; assay: Positive allosteric modulatory activity at human CB1R expressed in CHO-K1 cells assessed as increase in CP55940-induced inhibition of forskolin-stimulated cAMP production after 30 mins in presence of CP55940 at EC20 concentration by hit-hunter cAMP assay; format: functional, cell-based
How it was run: (§3)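 Read-out was chemiluminescent cAMP detection, fit with a variable-slope 4-parameter regression. n = 1–3 independent experiments in duplicate.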

Cannabinoid receptor 1 [9] = molecular target: T1, Cannabinoid receptor 1; assay: Positive allosteric modulatory activity at human CB1R expressed in CHO-K1 cells assessed as increase in CP55940-induced beta arrestin2 recruitment after 90 mins in presence of 100 nM CP55940 by pathhunter beta-arrestin assay; format: cell-based
[10] = molecular target: Cannabinoid receptor 1 (Rattus norvegicus) (UniProt P20272); assay: Positive allosteric modulatory activity at N-terminal GFP-tagged rat CB1R receptor expressed in HEK293 cells assessed as increase in CP55940-induced inhibition of forskolin-induced cAMP accumulation by measuring Emax for cAMP accumulation at low concentration of CP55940 at 0.3 microM after 30 mins by TR-FRET assay relative to forskolin; format: functional, cell-based
Cannabinoid receptor 1 (Rattus norvegicus), sequence (P20272 whole entry): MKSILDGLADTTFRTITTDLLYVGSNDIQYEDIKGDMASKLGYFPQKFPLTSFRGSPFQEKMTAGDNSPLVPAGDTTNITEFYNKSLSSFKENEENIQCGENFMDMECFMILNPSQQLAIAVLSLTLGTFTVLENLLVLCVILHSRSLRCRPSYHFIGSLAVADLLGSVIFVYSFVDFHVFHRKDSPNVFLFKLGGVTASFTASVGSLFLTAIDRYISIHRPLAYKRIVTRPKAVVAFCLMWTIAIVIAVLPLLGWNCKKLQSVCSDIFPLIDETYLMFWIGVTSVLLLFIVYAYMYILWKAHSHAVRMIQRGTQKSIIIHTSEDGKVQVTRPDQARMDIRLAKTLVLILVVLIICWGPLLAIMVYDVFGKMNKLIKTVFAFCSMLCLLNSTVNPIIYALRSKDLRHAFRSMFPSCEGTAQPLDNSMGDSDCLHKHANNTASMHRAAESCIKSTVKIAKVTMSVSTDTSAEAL

Cannabinoid receptor 1 [11] = molecular target: T1, Cannabinoid receptor 1; assay: Agonist activity at human CB1 receptor expressed in CHO cell membranes assessed as increase in G-protein coupling by measuring [35S]GTPgammaS binding after 90 mins in presence of [35S]GTPgammaS by liquid scintillation analysis relative to control; format: functional
How it was run: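 [35S]GTPγS binding to G protein in membranes from CHO cells stably expressing human CB1R, with test compound given alone. Data fit to a variable-slope 4-parameter nonlinear regression. n = 4–6 independent experiments in duplicate.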

[12] = molecular target: Cannabinoid receptor 1 (Rattus norvegicus) (UniProt P20272); assay: Positive allosteric modulatory activity at N-terminal GFP-tagged rat CB1R receptor expressed in HEK293 cells assessed as downward shift in CP55940 dependent concentration response curve for inhibition of forskolin-induced cAMP accumulation after 30 mins by TR-FRET assay; format: functional, cell-based
[13] = molecular target: Cannabinoid receptor 1 (Rattus norvegicus) (UniProt P20272); assay: Allosteric agonist activity at N-terminal GFP-tagged rat CB1R expressed in HEK293 cells assessed as inhibition of forskolin-induced cAMP production by measuring cAMP accumulation at minimal level at higher concentrations after 30 min by TR-FRET assay relative to forskolin; format: functional, cell-based
How it was run: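 HEK293 cells stably expressing N-terminal GFP-tagged rat CB1R were trypsin-EDTA dissociated and resuspended in HBSS with 0.1% BSA and 0.5mM IBMX at 500 cells/well. Cells got 5μM forskolin plus compound (1 pM – 10 μM) alone for 30 min. 4-parameter fit; Emin is the lower plateau. n ≥ 3, triplicate.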

Cannabinoid receptor 1 [14] = molecular target: T1, Cannabinoid receptor 1; assay: Allosteric agonist activity at human CB1R expressed in CHO-K1 cells assessed as increase in beta arrestin2 recruitment after 90 mins by pathhunter beta-arrestin assay; format: cell-based
How it was run: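 PathHunter CHO-K1 hCB1R cells (20,000/well) were held overnight in Opti-MEM with 1% FBS. Compound alone (0.10 nM – 10 μM) was given at 37°C for 90 min, then detection solution for 60 min at room temperature and chemiluminescence was read.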

Cannabinoid receptor 1 [15] = molecular target: T1, Cannabinoid receptor 1; assay: Allosteric agonist activity at human CB1R expressed in CHO-K1 cells assessed as inhibition of forskolin-induced cAMP accumulation after 90 mins by hit-hunter cAMP assay; format: functional, cell-based; how it was run: as §2
Cannabinoid receptor 1 [16] = molecular target: T1, Cannabinoid receptor 1; assay: Positive allosteric modulatory activity at human CB1R expressed in CHO-K1 cells assessed as maximal increase in CP55940-induced beta arrestin2 recruitment after 90 mins in presence of 100 nM CP55940 by pathhunter beta-arrestin assay relative to CP55940; format: cell-based
Cannabinoid receptor 1 [17] = molecular target: T1, Cannabinoid receptor 1; assay: Displacement of [3H]SR141716A from human CB1R receptor expressed in CHO cell membranes after 2 hrs by liquid scintillation spectrometry analysis
Cannabinoid receptor 1 [18] = molecular target: T1, Cannabinoid receptor 1; assay: Positive allosteric modulatory activity at human CB1R expressed in CHO-K1 cells assessed as increase in CP55940-induced inhibition of forskolin-stimulated cAMP production after 30 mins in presence of CP55940 at EC20 concentration by hit-hunter cAMP assay relative to control; format: functional, cell-based; how it was run: as §3
Mus musculus [19] = assay: Antiallodynic activity against CFA-induced mechanical allodynia CD1 mouse model assessed as effect on ipsilateral paw withdrawal threshold at 30 mg/kg, ip after 4 hrs post treatment by Von Frey test; format: functional, organism-based; how it was run: as §1
[20] = Toxicity in C57BL/6 mouse assessed as catalepsy at 0.1 to 10 mg/kg, ip after 5 mins by bar holding assay; format: organism-based; conditions: in vivo
How it was run: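 Male C57BL/6 mice were given 0.1 – 10 mg/kg compound or vehicle (1:1:18 ethanol:cremaphor:saline). Catalepsy was assessed at 5 min as % MPE with a 60 sec maximum. n = 5–6.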

Mus musculus [21] = assay: Antiallodynic activity against CFA-induced mechanical allodynia CD1 mouse model assessed as increase in ipsilateral paw withdrawal threshold at 3 to 30 mg/kg, ip measured every 3 hrs for 2 days post treatment by Von Frey test; format: functional, organism-based
How it was run: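 Mice received CFA injection into one paw. Mechanical paw withdrawal thresholds were measured in the injected (ipsilateral) and contralateral paws after i.p. compound at 0.1, 0.3, 1, 3, 10 or 30 mg/kg, compared with vehicle-treated groups at the same times.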

For `O=[N+]([O-])CC(c1ccccc1F)c1c(-c2cccc(F)c2)[nH]c2cc(F)ccc12` (configuration not stated), the Activity (Mus musculus [1]) was “Dose-dependent effect”, the Kinetic_solubility [2] was 1.56 µM and the Emax (Cannabinoid receptor 1 [3]) was 71%. For the same compound, the Activity [4] was “Non-Toxic”, the Activity (Mus musculus [5]) was “Active” and the Activity (Mus musculus [6]) was “inactive”. It also gave an Emin (Cannabinoid receptor 1 [7]) of 4.2%, an EC50 (Cannabinoid receptor 1 [8]) of 28 nM and an EC50 (Cannabinoid receptor 1 [9]) of 190 nM. The Emax [10] was 32%, the Emax (Cannabinoid receptor 1 [11]) was 81% and the Activity [12] was “Dose-dependent effect”. For the same compound, the Emin [13] was 32%, the EC50 (Cannabinoid receptor 1 [14]) was 1600 nM and the EC50 (Cannabinoid receptor 1 [15]) was 4.3 nM. For the same compound, the Emax (Cannabinoid receptor 1 [16]) was 130%, the Ki (Cannabinoid receptor 1 [17]) was 4.8 nM and the Emax (Cannabinoid receptor 1 [18]) was 93%. The Activity (Mus musculus [19]) was “inactive”, the Activity [20] was “Non-Toxic” and the Activity (Mus musculus [21]) was “Active”.
For `O=[N+]([O-])CC(c1ccccc1F)c1c(-c2cccc(F)c2)[nH]c2c(F)cccc12` (configuration not stated), the Activity (Mus musculus [1]) was “Dose-dependent effect”, the Kinetic_solubility [2] was 1.56 µM and the Emax (Cannabinoid receptor 1 [3]) was 82%. For the same compound, the Activity [4] was “Non-Toxic”, the Activity (Mus musculus [5]) was “Active” and the Activity (Mus musculus [6]) was “inactive”. For the same compound, the Emin (Cannabinoid receptor 1 [7]) was 18%, the EC50 (Cannabinoid receptor 1 [8]) was 9.1 nM and the EC50 (Cannabinoid receptor 1 [9]) was 3500 nM. The Emax [10] was 33%, the Emax (Cannabinoid receptor 1 [11]) was 84% and the Activity [12] was “Dose-dependent effect”. The Emin [13] was 30%, the EC50 (Cannabinoid receptor 1 [14]) was > 10000 nM and the EC50 (Cannabinoid receptor 1 [15]) was 3.9 nM. It also gave an Emax (Cannabinoid receptor 1 [16]) of 130%, a Ki (Cannabinoid receptor 1 [17]) of 5.2 nM and an Emax (Cannabinoid receptor 1 [18]) of 93%. The Activity (Mus musculus [19]) was “inactive”, the Activity [20] was “Non-Toxic” and the Activity (Mus musculus [21]) was “Active”.

— ChEMBL document CHEMBL4376840, “Application of Fluorine- and Nitrogen-Walk Approaches: Defining the Structural and Functional Diversity of 2-Phenylindole Class of Cannabinoid 1 Receptor Positive Allosteric Modulators” (J Med Chem, 2020)
